Laboratory results from ChEMBL document CHEMBL2057101, “Fluorocyclines. 2. Optimization of the C-9 side-chain for antibacterial activity and oral efficacy” (J Med Chem, 2012).
≈ marks a conversion by molar mass, not a printed value.

Key:
Haemophilus influenzae [1] = assay: Antibacterial activity against Haemophilus influenzae 551 infected in immunocompetent Sprague-Dawley rat assessed as reduction in lung CFU per gram of tissue at 50 mg/kg, po administered 5, 24 and 48 hrs post infection measured after 72 hrs; format: functional
Procedure, shortened: (§1)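 Male Sprague-Dawley rats (175–200 g), immunocompetent, infected intratracheally with H. influenzae 551 (0.05 mL) under light anesthesia. Dosing at 5, 24 and 48 h post infection: test agent 100 mg/kg/dose orally or 25 mg/kg/dose IV; azithromycin 50 mg/kg/dose orally. Six rats per dose. Lungs removed 72 h after treatment began, homogenized, serially diluted, plated on TSA-II, incubated overnight at 37 °C in 5% CO2; CFU/g lung calculated.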

Escherichia coli [2] = assay: Antibacterial activity against Escherichia coli ATCC 25922 isolate 107; format: functional
Procedure, shortened: (§2)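 MIC by broth microdilution in liquid medium per CLSI, in cation-adjusted Mueller Hinton broth made fresh and held at 4 °C before testing. Horse blood (defibrinated) added to the medium where appropriate. Runs were accepted only when the comparator antibiotics and ATCC QC strains fell within their recommended ranges.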

Staphylococcus aureus [3] = assay: Antibacterial activity against tetracycline-resistant Staphylococcus aureus isolate SA158 expressing TetK gene; format: functional
Klebsiella pneumoniae = assay: Antibacterial activity against Klebsiella pneumoniae ATCC 13883; format: functional; procedure, shortened: as §2
[4] = Oral bioavailability in rat; format: ADME, organism-based; details: in vivo
Staphylococcus aureus [5] = assay: Antibacterial activity against Staphylococcus aureus ATCC 13709 infected in CD-1 mouse assessed as increase in survival at 3 mg/kg, iv administered as single dose 1 hr post infection measured after 48 hrs post infection; format: functional
Procedure, shortened: (§3)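 Mouse septicemia screen: S. aureus grown to log phase, diluted in 5% mucin to give 90% mortality within 48 h, inoculum 1.98 × 10⁶ CFU/mouse, 0.5 mL intraperitoneal into female CD-1 mice (18−20 g). Six mice per group. Single 30 mg/kg oral gavage or 3 mg/kg IV dose 1 h post infection. Infection controls received sterile water vehicle. Survival recorded at 48 h.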

Staphylococcus aureus [6] = assay: Antibacterial activity against tetracycline-susceptible Staphylococcus aureus ATCC 13709 Smith isolate SA100; format: functional
Procedure, shortened: (§4)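 Broth microdilution MIC following CLSI methods in cation-adjusted Mueller Hinton broth, prepared fresh and held at 4 °C before testing. Defibrinated horse blood added to the medium where appropriate. Runs accepted when quality control ranges for comparator antibiotics and ATCC QC strains were met.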

Staphylococcus aureus [7] = assay: Antibacterial activity against Staphylococcus aureus ATCC 13709 infected in CD-1 mouse assessed as increase in survival at 30 mg/kg, po administered as single dose 1 hr post infection measured after 48 hrs post infection; format: functional; procedure, shortened: as §3
Streptococcus pneumoniae [8] = assay: Antibacterial activity against Streptococcus pneumoniae ATCC 49619 isolate 106; format: functional; procedure, shortened: as §2
Escherichia coli [9] = assay: Antibacterial activity against Escherichia coli isolate EC155 expressing tetA gene; format: functional; procedure, shortened: as §2
Staphylococcus aureus [10] = assay: Antibacterial activity against tetracycline-resistant Staphylococcus aureus isolate SA161 expressing TetM gene; format: functional; procedure, shortened: as §4
[11] = (§5) Oral bioavailability in CD1 mouse at 30 mg/kg; format: ADME, organism-based; details: CD1, mouse, in vivo
[12] = Oral bioavailability in human; format: ADME, organism-based; details: in vivo
Streptococcus pneumoniae [13] = assay: Antibacterial activity against tetracycline-resistant Streptococcus pneumoniae isolate 160 expressing tetM gene; format: functional
Staphylococcus aureus [14] = assay: Antibacterial activity against Staphylococcus aureus ATCC 13709 infected in po dosed CD-1 mouse assessed as increase in survival administered as single dose 1 hr post infection measured after 48 hrs post infection; format: functional; details: ATCC 13709, po, read-out: PD50
Mus musculus = assay: as §5; format: ADME, organism-based; details: mouse, in vivo, BLD = below limit of detection
Moraxella catarrhalis = assay: Antibacterial activity against Moraxella catarrhalis; format: functional; procedure, shortened: as §2
Streptococcus pneumoniae [15] = assay: Antibacterial activity against Streptococcus pneumoniae 1629 infected in immunocompetent CD-1 mouse infection model assessed as reduction in lung CFU at 30 mg/kg, po administered 5, 24 and 36 hrs post infection measured 48 hrs post treatment
Haemophilus influenzae [16] = assay: Antibacterial activity against Haemophilus influenzae 551 infected in immunocompetent Sprague-Dawley rat assessed as reduction in lung CFU per gram of tissue at 100 mg/kg, po administered 5, 24 and 48 hrs post infection measured after 72 hrs; format: functional; procedure, shortened: as §1
Streptococcus pneumoniae [17] = assay: Antibacterial activity against Streptococcus pneumoniae SPN160; format: functional; procedure, shortened: as §4
Streptococcus pyogenes = assay: Antibacterial activity against Streptococcus pyogenes; format: functional; procedure, shortened: as §2
Staphylococcus aureus [18] = assay: Antibacterial activity against methicillin-resistant Staphylococcus aureus VL-137; format: functional; procedure, shortened: as §4
Staphylococcus aureus [19] = assay: Antibacterial activity against methicillin-resistant Staphylococcus aureus VL-137 infected in neutropenic Balb/c mouse assessed as reduction in lung CFU at 50 mg/kg, po administered 2 and 12 hrs post infection measured 24 hrs post treatment; format: functional
Procedure, shortened: (§6)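 Female Balb/c mice (18−20 g) made neutropenic with IP cyclophosphamide, 150 and 100 mg/kg on days −4 and −1. Intranasal infection under light anesthesia. Treatment at 2 and 12 h post infection, oral 50 mg/kg/dose or IV 10 mg/kg/dose, six mice per group. At 24 h lungs were homogenized and plated on TSA (37 °C, 5% CO₂, overnight). Read-out is CFU/g lung.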

Haemophilus influenzae [20] = assay: Antibacterial activity against Haemophilus influenzae 551 infected in immunocompetent Sprague-Dawley rat assessed as reduction in lung CFU per gram of tissue at 25 mg/kg, iv administered 5, 24 and 48 hrs post infection measured after 72 hrs; format: functional; procedure, shortened: as §1
Acinetobacter baumannii = assay: Antibacterial activity against Acinetobacter baumannii; format: functional; procedure, shortened: as §2
Staphylococcus aureus [21] = assay: Antibacterial activity against methicillin-resistant Staphylococcus aureus VL-137 infected in neutropenic Balb/c mouse assessed as reduction in lung CFU at 10 mg/kg, iv administered 2 and 12 hrs post infection measured 24 hrs post treatment; format: functional; procedure, shortened: as §6
Haemophilus influenzae [22] = assay: Antibacterial activity against Haemophilus influenzae 551; format: functional; procedure, shortened: as §2

| Structure (SMILES) | MIC (Escherichia coli [2]) [µg/mL] | MIC (Staphylococcus aureus [3]) [µg/mL] | MIC (Klebsiella pneumoniae) [µg/mL] | bioavailability [4] [%] | survival at 3 mg/kg (Staphylococcus aureus [5]) [%] | MIC (Staphylococcus aureus [6]) [µg/mL] | survival at 30 mg/kg (Staphylococcus aureus [7]) [%] | MIC (Streptococcus pneumoniae [8]) [µg/mL] | MIC (Escherichia coli [9]) [µg/mL] | MIC (Staphylococcus aureus [10]) [µg/mL] | MIC (Streptococcus pneumoniae [13]) [µg/mL] | further results |
| --- | --- | --- | --- | --- | --- | --- | --- | --- | --- | --- | --- | --- |
| CC[C@H]1OC(=O)[C@H](C)[C@@H](O[C@H]2C[C@@](C)(OC)[C@@H](O)[C@H](C)O2)[C@H](C)[C@@H](O[C@@H]2O[C@H](C)C[C@H](N(C)C)[C@H]2O)[C@](C)(O)C[C@@H](C)CN(C)[C@H](C)[C@@H](O)[C@]1(C)O [AZITHROMYCIN] |  |  |  |  |  |  |  |  |  |  |  | log10CFU/g (Haemophilus influenzae [1]): >=6 |
| CN(C)c1cc(CNCC(C)(C)C)c(O)c2c1C[C@H]1C[C@H]3[C@H](N(C)C)C(O)=C(C(N)=O)C(=O)[C@@]3(O)C(O)=C1C2=O [OMADACYCLINE] | 2 (≈ 3.59 µM) | 0.25 (≈ 0.449 µM) | 2 (≈ 3.59 µM) | 0.7 | 100 | 0.5 (≈ 0.898 µM) | 33 | 0.031 (≈ 0.0557 µM) | 16 (≈ 28.7 µM) | 2 (≈ 3.59 µM) | 0.125 (≈ 0.225 µM) | bioavailability [11]: 1.5%; bioavailability [12]: 33%; ED50 (Staphylococcus aureus [14]): 30.3 mg/kg |
| CN(C)c1cc(NC(=O)CNC(C)(C)C)c(O)c2c1C[C@H]1C[C@H]3[C@H](N(C)C)C(O)=C(C(N)=O)C(=O)[C@@]3(O)C(O)=C1C2=O [TIGECYCLINE] | 0.125 (≈ 0.213 µM) | 0.063 (≈ 0.108 µM) | 0.125 (≈ 0.213 µM) |  | 100 | 0.063 (≈ 0.108 µM) | 0 | 0.016 (≈ 0.0273 µM) | 0.5 (≈ 0.854 µM) | 0.13 (≈ 0.222 µM) | 0.016 (≈ 0.0273 µM) | F (Mus musculus): BLD |
| CN(C)[C@@H]1C(O)=C(C(N)=O)C(=O)[C@@]2(O)C(O)=C3C(=O)c4c(O)c(NC(=O)[C@@H]5CCCN5C)cc(F)c4C[C@H]3C[C@@H]12 [TP-271] | 0.25 (≈ 0.448 µM) | 0.13 (≈ 0.233 µM) | 2 (≈ 3.58 µM) | 5.7 | 100 | 0.13 (≈ 0.233 µM) | 100 | 0.016 (≈ 0.0286 µM) | 8 (≈ 14.3 µM) | 0.25 (≈ 0.448 µM) | 0.016 (≈ 0.0286 µM) | MIC (Moraxella catarrhalis): 0.016 µg/mL (≈ 0.0286 µM); MIC50 (Moraxella catarrhalis): 0.016 µg/mL (≈ 0.0286 µM); MIC90 (Moraxella catarrhalis): 0.016 µg/mL (≈ 0.0286 µM); log10CFU/g (Streptococcus pneumoniae [15]): 4.75; log10CFU/g (Haemophilus influenzae [16]): 1.77; MIC (Streptococcus pneumoniae [17]): 0.016 µg/mL (≈ 0.0286 µM); MIC50 (Streptococcus pneumoniae [17]): 0.016 µg/mL (≈ 0.0286 µM); MIC90 (Streptococcus pneumoniae [17]): 0.016 µg/mL (≈ 0.0286 µM); MIC (Streptococcus pyogenes): 0.016 µg/mL (≈ 0.0286 µM); MIC50 (Streptococcus pyogenes): 0.016 µg/mL (≈ 0.0286 µM); MIC90 (Streptococcus pyogenes): 0.016 µg/mL (≈ 0.0286 µM); MIC50 (Staphylococcus aureus [18]): 0.031 µg/mL (≈ 0.0555 µM); MIC90 (Staphylococcus aureus [18]): 0.13 µg/mL (≈ 0.233 µM); log10CFU/g (Staphylococcus aureus [19]): 1.99; log10CFU/g (Haemophilus influenzae [20]): 4.87; MIC50 (Acinetobacter baumannii): 0.13 µg/mL (≈ 0.233 µM); MIC90 (Acinetobacter baumannii): 1 µg/mL (≈ 1.79 µM); log10CFU/g (Staphylococcus aureus [21]): 3.03; MIC50 (Haemophilus influenzae [22]): 0.25 µg/mL (≈ 0.448 µM); MIC90 (Haemophilus influenzae [22]): 0.5 µg/mL (≈ 0.895 µM) |
